Measurements published in ChEMBL document CHEMBL4396885, “Thioether-based 2-aminobenzamide derivatives: Novel HDAC inhibitors with potent in vitro and in vivo antitumor activity” (Eur J Med Chem, 2019).

How the values were obtained:
A549 [1] = assay: Cell cycle arrest in human A549 cells assessed as increase in accumulation of cells at G2/M phase after 48 hrs by propidium iodide staining-based flow cytometry; format: functional
A549 [2] = assay: Induction of apoptosis in human A549 cells assessed as late apoptotic cells at 0.5 uM after 48 hrs by Annexin V-FITC/propidium iodide staining based flow cytometry (reference value: 0.637%); format: functional
Summary of the method: (§1)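 A549 seeded 4×10⁶ cells/well, dosed after 12 h with compound at various concentrations, harvested after 48 h. Resuspended in annexin-binding buffer, stained with Annexin V-FITC and propidium iodide for 15 min in the dark, analysed by flow cytometry; means of three separate experiments.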

A549 [3] = assay: Induction of apoptosis in human A549 cells assessed as necrotic cells at 0.5 uM after 48 hrs by Annexin V-FITC/propidium iodide staining based flow cytometry (reference value: 0.135%); format: functional; summary of the method: as §1
A549 [4] = assay: Cell cycle arrest in human A549 cells assessed as accumulation of cells at G2/M phase at 1 uM after 48 hrs by propidium iodide staining-based flow cytometry (reference value: 13.62%); format: functional
A549 [5] = assay: Cell cycle arrest in human A549 cells assessed as accumulation of cells at S phase at 1 uM after 48 hrs by propidium iodide staining-based flow cytometry (reference value: 12.83%); format: functional
A549 [6] = assay: Induction of apoptosis in human A549 cells assessed as early apoptotic cells at 2 uM after 48 hrs by Annexin V-FITC/propidium iodide staining based flow cytometry (reference value: 1.19%); format: functional; summary of the method: as §1
A549 [7] = assay: Antiproliferative activity against human A549 cells assessed as growth inhibition at 2 uM after 72 hrs by CCK-8 assay relative to control; format: functional; details: A549, 72 h, read-out: GI
A549 [8] = assay: Induction of apoptosis in human A549 cells assessed as necrotic cells at 2 uM after 48 hrs by Annexin V-FITC/propidium iodide staining based flow cytometry (reference value: 0.135%); format: functional; summary of the method: as §1
A549 [9] = assay: Cell cycle arrest in human A549 cells assessed as accumulation of cells at G2/M phase at 0.5 uM after 48 hrs by propidium iodide staining-based flow cytometry (reference value: 13.62%); format: functional
HeLa [10] = assay: Antiproliferative activity against human HeLa cells assessed as growth inhibition at 8 uM after 72 hrs by CCK-8 assay relative to control; format: functional; details: read-out: GI
A549 [11] = assay: Induction of apoptosis in human A549 cells assessed as early apoptotic cells at 1 uM after 48 hrs by Annexin V-FITC/propidium iodide staining based flow cytometry (reference value: 1.19%); format: functional; summary of the method: as §1
A549 [12] = assay: Cell cycle arrest in human A549 cells assessed as accumulation of cells at G0/G1 phase at 0.5 uM after 48 hrs by propidium iodide staining-based flow cytometry (reference value: 73.35%); format: functional
[13] = Toxicity against nude Balb/c mouse xenografted with human A549 cells assessed as no change in body weight at 25 mg/kg, ip administered twice per day for 21 days and measured every 3 days during compound dosing; format: organism-based; details: in vivo
Summary of the method: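 Female BALB/c nude mice, 5–6 weeks, implanted s.c. in right axilla with 3×10⁶ A549 cells; randomized at ~95 mm³ tumor volume, 4 per group. Dosed ip 25 mg/kg twice daily for 21 days; vehicle controls got DMA & 5% Solutol HS-15 (5:95). Tumor size (V=length×width²/2) and body weight measured every 3 days; TGI from volume change relative to control.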

A549 [14] = assay: Cell cycle arrest in human A549 cells assessed as accumulation of cells at G0/G1 phase at 1 uM after 48 hrs by propidium iodide staining-based flow cytometry (reference value: 73.35%); format: functional
A549 [15] = assay: Cell cycle arrest in human A549 cells assessed as accumulation of cells at S phase at 2 uM after 48 hrs by propidium iodide staining-based flow cytometry (reference value: 12.83%); format: functional
A549 [16] = assay: Induction of apoptosis in human A549 cells assessed as late apoptotic cells at 2 uM after 48 hrs by Annexin V-FITC/propidium iodide staining based flow cytometry (reference value: 0.637%); format: functional; summary of the method: as §1
Histone deacetylase 1 = Histone deacetylase 1 (Homo sapiens, UniProt Q13547); assay: Inhibition of recombinant human His tagged HDAC1 expressed in baculovirus infected insect cells assessed as decrease in deacetylation of FLUOR DE LYS Green substrate preincubated for 10 mins followed by substrate addition and measured after 30 mins by fluorescence based assay
Histone deacetylase 1, sequence (Q13547 whole entry): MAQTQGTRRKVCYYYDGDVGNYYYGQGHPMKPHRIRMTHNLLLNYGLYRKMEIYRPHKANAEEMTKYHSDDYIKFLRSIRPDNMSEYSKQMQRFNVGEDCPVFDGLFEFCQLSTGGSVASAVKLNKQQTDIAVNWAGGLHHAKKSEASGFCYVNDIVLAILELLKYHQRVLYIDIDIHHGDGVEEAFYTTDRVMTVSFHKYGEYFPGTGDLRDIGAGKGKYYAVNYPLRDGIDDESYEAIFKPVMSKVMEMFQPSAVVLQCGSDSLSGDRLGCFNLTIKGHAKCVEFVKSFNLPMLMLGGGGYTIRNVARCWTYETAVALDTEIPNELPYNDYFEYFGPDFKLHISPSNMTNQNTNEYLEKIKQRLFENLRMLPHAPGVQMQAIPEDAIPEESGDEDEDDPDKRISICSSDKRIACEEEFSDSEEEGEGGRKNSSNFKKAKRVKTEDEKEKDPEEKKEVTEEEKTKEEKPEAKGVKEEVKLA

SMMC-7721 = assay: Antiproliferative activity against human SMMC7721 cells assessed as growth inhibition at 8 uM after 72 hrs by CCK-8 assay relative to control; format: functional; details: SMMC-7721, 72 h, read-out: GI
[17] = AUC (0 to infinity) in ICR mouse at 4 mg/kg, iv after 0.08 to 24 hrs by LC-MS/MS analysis; format: ADME, organism-based; parameters: dose 4 mg/kg, time infinity, route intravenous; details: in vivo
Summary of the method: (§2)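 Male ICR mice (29.7~37.4 g), single iv dose 4 mg/kg in DMSO:40% SBE-β-CD 20:80 (v/v). Retro-orbital blood at 0.08–24 h into EDTA-K2 tubes; plasma protein-precipitated with acetonitrile containing internal standards, analysed by LC-MS/MS; n=3 per time point; noncompartmental analysis.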

NIH3T3 = assay: Cytotoxicity against mouse NIH/3T3 cells assessed as reduction in cell viability after 72 hrs by CCK-8 assay; format: cell-based; details: NIH3T3, 72 h
A549 [18] = assay: Induction of apoptosis in human A549 cells assessed as viable cells at 2 uM after 48 hrs by Annexin V-FITC/propidium iodide staining based flow cytometry (reference value: 98%); format: functional; details: A549, 48 h, read-out: Activity; summary of the method: as §1
[19] = molecular target: Histone deacetylase 3/NCoR1 (Homo sapiens, UniProt O15379); assay: Inhibition of recombinant human HDAC3/NCOR1 assessed as decrease in deacetylation of FLUOR DE LYS SIRT1 substrate preincubated for 10 mins followed by substrate addition and measured after 30 mins by fluorescence based assay; format: protein-complex assay
Histone deacetylase 3/NCoR1, sequence (O15379 whole entry): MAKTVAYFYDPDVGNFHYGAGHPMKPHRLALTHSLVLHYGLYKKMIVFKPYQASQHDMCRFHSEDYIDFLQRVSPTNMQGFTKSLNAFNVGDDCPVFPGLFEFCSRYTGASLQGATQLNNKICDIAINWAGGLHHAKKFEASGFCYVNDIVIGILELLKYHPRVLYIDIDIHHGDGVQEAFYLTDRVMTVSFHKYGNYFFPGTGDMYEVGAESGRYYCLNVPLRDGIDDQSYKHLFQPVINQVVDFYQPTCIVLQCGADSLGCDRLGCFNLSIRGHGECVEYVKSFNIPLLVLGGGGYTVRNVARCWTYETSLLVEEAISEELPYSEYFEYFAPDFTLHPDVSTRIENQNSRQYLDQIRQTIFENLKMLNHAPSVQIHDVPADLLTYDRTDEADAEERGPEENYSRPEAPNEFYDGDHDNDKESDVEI
Histone deacetylase 3/NCoR1, sequence (O75376 whole entry, further chain): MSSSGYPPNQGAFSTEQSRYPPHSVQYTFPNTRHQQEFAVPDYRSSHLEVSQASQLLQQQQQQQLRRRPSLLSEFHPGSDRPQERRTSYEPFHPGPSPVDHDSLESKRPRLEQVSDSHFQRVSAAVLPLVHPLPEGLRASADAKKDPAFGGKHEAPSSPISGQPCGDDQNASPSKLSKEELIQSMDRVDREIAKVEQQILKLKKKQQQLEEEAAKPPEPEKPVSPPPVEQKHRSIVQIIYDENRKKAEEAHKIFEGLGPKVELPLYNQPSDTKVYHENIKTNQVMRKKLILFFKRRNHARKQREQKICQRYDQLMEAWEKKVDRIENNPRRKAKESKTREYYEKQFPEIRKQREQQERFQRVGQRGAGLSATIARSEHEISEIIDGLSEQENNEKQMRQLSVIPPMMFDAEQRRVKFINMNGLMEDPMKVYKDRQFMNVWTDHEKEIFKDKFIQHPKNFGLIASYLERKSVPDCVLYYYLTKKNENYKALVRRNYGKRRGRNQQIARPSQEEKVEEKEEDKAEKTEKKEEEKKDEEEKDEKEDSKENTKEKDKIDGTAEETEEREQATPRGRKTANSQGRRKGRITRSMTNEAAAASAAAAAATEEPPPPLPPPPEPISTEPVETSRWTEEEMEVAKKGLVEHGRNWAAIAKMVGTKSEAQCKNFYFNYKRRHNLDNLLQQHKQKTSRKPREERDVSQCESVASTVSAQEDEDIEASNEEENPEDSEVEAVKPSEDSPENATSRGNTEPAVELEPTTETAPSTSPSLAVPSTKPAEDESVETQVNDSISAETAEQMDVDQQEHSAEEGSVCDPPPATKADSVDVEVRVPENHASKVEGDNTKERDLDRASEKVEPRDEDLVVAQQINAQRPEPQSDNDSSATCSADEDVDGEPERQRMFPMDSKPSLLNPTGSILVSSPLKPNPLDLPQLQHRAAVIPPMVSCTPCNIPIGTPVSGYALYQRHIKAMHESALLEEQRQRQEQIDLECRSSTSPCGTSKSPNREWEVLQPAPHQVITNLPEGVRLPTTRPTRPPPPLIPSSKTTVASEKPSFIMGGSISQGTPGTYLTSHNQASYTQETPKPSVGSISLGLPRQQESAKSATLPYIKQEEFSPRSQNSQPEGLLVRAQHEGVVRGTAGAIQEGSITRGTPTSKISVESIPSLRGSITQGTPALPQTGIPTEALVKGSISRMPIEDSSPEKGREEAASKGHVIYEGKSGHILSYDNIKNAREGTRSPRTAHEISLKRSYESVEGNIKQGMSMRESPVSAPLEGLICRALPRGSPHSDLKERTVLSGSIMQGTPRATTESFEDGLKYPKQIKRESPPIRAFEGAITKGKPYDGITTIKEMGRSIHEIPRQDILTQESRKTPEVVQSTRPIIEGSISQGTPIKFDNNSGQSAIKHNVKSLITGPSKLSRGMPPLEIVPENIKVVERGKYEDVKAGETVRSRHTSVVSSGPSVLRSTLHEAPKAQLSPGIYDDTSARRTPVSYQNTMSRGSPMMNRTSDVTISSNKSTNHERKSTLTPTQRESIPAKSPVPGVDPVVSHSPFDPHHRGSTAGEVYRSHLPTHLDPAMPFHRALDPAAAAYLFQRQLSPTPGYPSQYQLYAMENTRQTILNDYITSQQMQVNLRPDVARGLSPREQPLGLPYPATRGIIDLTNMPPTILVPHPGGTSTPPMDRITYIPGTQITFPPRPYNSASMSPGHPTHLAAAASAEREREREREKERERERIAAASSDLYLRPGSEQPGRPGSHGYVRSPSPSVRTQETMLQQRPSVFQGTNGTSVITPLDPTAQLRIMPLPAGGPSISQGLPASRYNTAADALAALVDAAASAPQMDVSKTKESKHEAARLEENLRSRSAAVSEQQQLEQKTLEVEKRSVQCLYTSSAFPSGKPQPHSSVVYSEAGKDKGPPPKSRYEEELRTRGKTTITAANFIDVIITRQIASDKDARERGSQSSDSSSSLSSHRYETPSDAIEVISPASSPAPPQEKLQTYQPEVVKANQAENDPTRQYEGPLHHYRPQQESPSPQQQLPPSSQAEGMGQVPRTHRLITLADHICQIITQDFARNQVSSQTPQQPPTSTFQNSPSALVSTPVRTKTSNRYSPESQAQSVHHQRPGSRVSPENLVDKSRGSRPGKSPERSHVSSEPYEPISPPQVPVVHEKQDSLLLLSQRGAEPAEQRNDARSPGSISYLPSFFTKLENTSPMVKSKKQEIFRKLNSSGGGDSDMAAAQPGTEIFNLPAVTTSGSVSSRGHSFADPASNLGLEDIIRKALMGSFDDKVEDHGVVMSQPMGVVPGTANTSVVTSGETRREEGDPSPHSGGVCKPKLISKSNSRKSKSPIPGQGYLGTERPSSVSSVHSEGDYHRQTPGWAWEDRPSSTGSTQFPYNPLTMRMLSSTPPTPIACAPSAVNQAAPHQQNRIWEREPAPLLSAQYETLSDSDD

Histone deacetylase 2 = Histone deacetylase 2 (Homo sapiens, UniProt Q92769); assay: Inhibition of recombinant human HDAC2 assessed as decrease in deacetylation of FLUOR DE LYS Green substrate preincubated for 10 mins followed by substrate addition and measured after 30 mins by fluorescence based assay
Histone deacetylase 2, sequence (Q92769 whole entry): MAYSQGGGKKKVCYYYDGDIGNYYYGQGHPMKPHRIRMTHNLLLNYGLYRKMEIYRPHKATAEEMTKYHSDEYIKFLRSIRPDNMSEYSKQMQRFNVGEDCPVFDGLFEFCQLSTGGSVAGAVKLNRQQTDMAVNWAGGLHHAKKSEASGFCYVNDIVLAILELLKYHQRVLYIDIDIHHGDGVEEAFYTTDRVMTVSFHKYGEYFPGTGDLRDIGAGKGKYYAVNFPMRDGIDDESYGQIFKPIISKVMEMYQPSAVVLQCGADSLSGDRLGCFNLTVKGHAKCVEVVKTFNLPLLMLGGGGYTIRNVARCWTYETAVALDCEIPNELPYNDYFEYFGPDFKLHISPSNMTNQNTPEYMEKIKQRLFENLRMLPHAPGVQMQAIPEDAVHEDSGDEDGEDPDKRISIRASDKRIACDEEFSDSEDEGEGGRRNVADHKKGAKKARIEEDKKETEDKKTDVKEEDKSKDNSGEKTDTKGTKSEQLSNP

HeLa [20] = assay: Antiproliferative activity against human HeLa cells assessed as decrease in cell viability after 72 hrs by CCK-8 assay; format: functional, cell-based
Summary of the method: (§3)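 Cells grown to 70–85% confluence (A375, A549, HCT116 in RPMI1640; HeLa, SMMC7721 in DMEM; 10% FBS, 37 °C, 5% CO2), seeded 4000/well, dosed after 12 h across a concentration range, incubated 72 h, then CCK-8 for 1 h; absorbance at 450 nm. IC50 as mean ± SD of three separate experiments.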

A-375 [21] = assay: Antiproliferative activity against human A375 cells assessed as growth inhibition at 2 uM after 72 hrs by CCK-8 assay relative to control; format: functional; details: A-375, 72 h, read-out: GI
A-375 [22] = assay: Antiproliferative activity against human A375 cells assessed as decrease in cell viability after 72 hrs by CCK-8 assay; format: functional, cell-based; details: A-375, 72 h; summary of the method: as §3
A549 [23] = assay: Antiproliferative activity against human A549 cells assessed as decrease in cell viability after 72 hrs by CCK-8 assay; format: functional, cell-based; details: A549, 72 h; summary of the method: as §3
[24] = AUC (0 to t) in ICR mouse at 4 mg/kg, iv after 0.08 to 24 hrs by LC-MS/MS analysis; format: ADME, organism-based; parameters: time upper 24 hr, dose 4 mg/kg, time lower 0.08 hr, route intravenous; details: in vivo; summary of the method: as §2

Row | SMILES | Activity (A549 [1]) | Activity (A549 [2]) [%] | Activity (A549 [3]) [%] | Activity (A549 [4]) [%] | Activity (A549 [5]) [%] | Activity (A549 [6]) [%] | inhibition of growth at 2 µM (A549 [7]) [%] | Activity (A549 [8]) [%] | Activity (A549 [9]) [%] | inhibition of growth at 8 µM (HeLa [10]) [%] | Activity (A549 [11]) [%] | Activity (A549 [12]) [%] | Activity [13] | Activity (A549 [14]) [%] | Activity (A549 [15]) [%] | Activity (A549 [16]) [%] | IC50 (Histone deacetylase 1) [nM] | inhibition of growth at 8 µM (SMMC-7721) [%] | AUC(0-inf) [17] [ng·h/mL] | IC50 (NIH3T3) [nM] | other results
1 | COc1ccc(SCc2ccc(C(=O)Nc3ccccc3N)cc2)cc1 | Dose-dependent effect | 15 | 13.8 | 38.3 | 20.63 | 5.65 | 45.7 | 20.3 | 18.07 | 79.7 | 19.8 | 64.38 | Non-Toxic | 41.07 | 12.64 | 26.6 | 16 | 80.1 | 740 | 4040 | viability at 2 µM (A549 [18]): 47.5%; IC50 [19]: 136 nM; IC50 (Histone deacetylase 2): 205 nM; IC50 (HeLa [20]): 2390 nM; inhibition of growth at 2 µM (A-375 [21]): 10.2%; IC50 (A-375 [22]): 3010 nM; IC50 (A549 [23]): 2570 nM; AUC(0-t) [24]: 737 ng·h/mL
2 | CCc1ccc(SCc2ccc(C(=O)Nc3ccccc3N)cc2)cc1 | Dose-dependent effect | 7.08 | 1.14 | 59.87 | 9.74 | 6.55 | 53.6 | 13.2 | 53.55 | 71 | 6.52 | 33.89 | Non-Toxic | 30.39 | 9.52 | 16.7 | 71 | 82.9 | 874 | 3660 | viability at 2 µM (A549 [18]): 63.5%; IC50 [19]: 215 nM; IC50 (Histone deacetylase 2): 144 nM; IC50 (HeLa [20]): 3800 nM; inhibition of growth at 2 µM (A-375 [21]): 19.6%; IC50 (A-375 [22]): 2420 nM; IC50 (A549 [23]): 3040 nM; AUC(0-t) [24]: 868 ng·h/mL
